This passage reports inhibition and IC50 results from ChEMBL document CHEMBL2424592, “Epothilone D and its 9-Methyl analogues: combinatorial syntheses, conformation, and biological activities” (Eur J Med Chem, 2013).

One assay deals with Tubulin (Homo sapiens) (UniProt P68371+Q9H4B7+P0DPH7+P68366+Q13509+Q71U36+P04350+Q3ZCM7+P07437+P68363+Q9BQE3+Q6PEY2+Q13885+Q9BVA1+Q9BUF5). The assay is described as follows: Inhibition of tubulin polymerization (unknown origin) at 5 uM. In kind it is protein-complex assay. In a few lines: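 Tubulin came from fresh animal brain (species not given), homogenized in cold MES buffer and purified through repeated cold (4 °C) and warm 105,000 g centrifugation cycles, then diluted to 2 mg/mL in MES. Cold tubulin was mixed with ATPNa2 (40 mmol/L stock) and compound. Polymerization was followed as OD350 every 3 min at 37 °C for 30 min.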

Assay [1] can be described thus: Cytotoxicity against human MCF7/ADR cells after 72 hrs. In kind it is functional, cell-based. Particulars: NCI/ADR-RES.
Another assay concerns MCF7. The experiment in a line: Cytotoxicity against human MCF7 cells after 72 hrs. In kind it is functional, cell-based. Particulars: MCF7, 72 h.

`C/C1=C/C[C@@H](/C(C)=C/c2csc(C)n2)OC(=O)C[C@H](O)C(C)(C)C(=O)[C@H](C)[C@@H](O)[C@@H](C)[C@H](C)CC1` had an inhibition on Tubulin (Homo sapiens) of 15.7%. Moreover, the values for the IC50 (in assay [1]; in the assay on MCF7) were 0.51 µM and 0.99 µM, respectively.
`C/C1=C\C[C@@H](/C(C)=C/c2csc(C)n2)OC(=O)C[C@H](O)C(C)(C)C(=O)[C@H](C)[C@@H](O)[C@@H](C)[C@@H](C)CC1`: the IC50 was > 100 µM in assay [1] and 93.4 µM with MCF7.
Turning to `C/C1=C\C[C@@H](/C(C)=C/c2csc(C)n2)OC(=O)C[C@H](O)C(C)(C)C(=O)[C@H](C)[C@@H](O)[C@@H](C)[C@H](C)CC1`, the IC50 turned out to be 7.3 µM in assay [1] and 7.7 µM with MCF7.
`C/C1=C/C[C@@H](/C(C)=C/c2csc(C)n2)OC(=O)C[C@H](O)C(C)(C)C(=O)[C@H](C)[C@@H](O)[C@@H](C)[C@@H](C)CC1`: the inhibition at Tubulin (Homo sapiens) was found to be 8.5%. Also, the IC50 in the assay on MCF7 stood at 35.4 µM.
The molecule `C/C1=C/C[C@@H](/C(C)=C/c2csc(C)n2)OC(=O)C[C@H](O)C(C)(C)C(=O)[C@H](C)[C@@H](O)[C@@H](C)CCC1` [EPOTHILONE D] showed an inhibition against Tubulin (Homo sapiens) of 43.3%. Besides, the IC50 in assay [1] is 0.01 µM; with MCF7 it was 0.014 µM.
